Inhibition and fold change (FC) data for three molecules are collected here from ChEMBL document CHEMBL5653631, “A Potent and Selective ULK1 Inhibitor Suppresses Autophagy and Sensitizes Cancer Cells to Nutrient Stress” (iScience, 2018).

Structures are written as SMILES.

Assay [1] has as its target Death-associated protein kinase 1 (Homo sapiens) (UniProt P53355). Description: Inhibition of human recombinant DAPK1 at 40 nM in presence of ATP by radiometric assay relative to control.
The target in assay [2] is T1, Interleukin-1 receptor-associated kinase 4 (Homo sapiens) (UniProt Q9NWZ3).
T1 sequence (whole entry): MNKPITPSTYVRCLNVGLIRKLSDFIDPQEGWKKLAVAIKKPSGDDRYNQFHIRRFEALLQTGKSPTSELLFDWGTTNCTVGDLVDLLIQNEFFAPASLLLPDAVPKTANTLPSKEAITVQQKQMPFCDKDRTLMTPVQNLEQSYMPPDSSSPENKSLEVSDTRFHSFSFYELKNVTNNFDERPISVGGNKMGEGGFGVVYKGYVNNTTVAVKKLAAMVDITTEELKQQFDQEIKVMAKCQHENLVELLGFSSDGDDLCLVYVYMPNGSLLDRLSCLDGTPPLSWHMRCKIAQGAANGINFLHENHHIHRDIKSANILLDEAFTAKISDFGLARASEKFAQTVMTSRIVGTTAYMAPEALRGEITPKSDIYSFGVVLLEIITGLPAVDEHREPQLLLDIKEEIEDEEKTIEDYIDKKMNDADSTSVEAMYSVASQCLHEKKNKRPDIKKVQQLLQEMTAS
The experiment in a line: Inhibition of human recombinant IRAK4 at 40 nM related to control ULK1.

Assay [3] addresses T2, Receptor-interacting serine/threonine-protein kinase 1 (Homo sapiens) (UniProt Q13546).
T2 sequence (whole entry): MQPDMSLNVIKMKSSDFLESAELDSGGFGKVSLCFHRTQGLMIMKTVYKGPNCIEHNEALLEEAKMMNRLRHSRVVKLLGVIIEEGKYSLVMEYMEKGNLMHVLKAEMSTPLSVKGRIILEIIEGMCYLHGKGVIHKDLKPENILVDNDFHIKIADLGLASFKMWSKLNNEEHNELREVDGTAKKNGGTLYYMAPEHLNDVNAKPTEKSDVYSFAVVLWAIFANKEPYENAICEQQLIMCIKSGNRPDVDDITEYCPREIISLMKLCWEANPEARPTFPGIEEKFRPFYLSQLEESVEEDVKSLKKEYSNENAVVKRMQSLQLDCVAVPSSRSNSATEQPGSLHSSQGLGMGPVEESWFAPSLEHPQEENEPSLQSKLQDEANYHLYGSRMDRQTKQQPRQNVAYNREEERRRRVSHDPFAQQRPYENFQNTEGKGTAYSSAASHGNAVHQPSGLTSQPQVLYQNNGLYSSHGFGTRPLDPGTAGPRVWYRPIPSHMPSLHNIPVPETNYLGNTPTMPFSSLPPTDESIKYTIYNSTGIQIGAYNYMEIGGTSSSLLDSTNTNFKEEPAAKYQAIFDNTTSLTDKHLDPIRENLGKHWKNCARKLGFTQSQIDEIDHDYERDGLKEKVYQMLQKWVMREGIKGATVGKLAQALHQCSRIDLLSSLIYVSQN
Description: Inhibition of human recombinant RIPK1 at 40 nM related to control ULK1.

In assay [4] the target is DNA-PK/Ku70/Ku85 (Homo sapiens) (UniProt P78527+P12956+P13010). Description: Inhibition of human recombinant DNAPK at 500 nM in presence of ATP by radiometric assay relative to control. Format: protein-complex assay.
Assay [5] deals with Tyrosine-protein kinase JAK1 (Homo sapiens) (UniProt P23458). Description: Inhibition of human recombinant JAK1 at 500 nM in presence of ATP by radiometric assay relative to control.
Assay [6] concerns the target Myosin light chain kinase, smooth muscle (Homo sapiens) (UniProt Q15746). Description: Inhibition of human recombinant smMLCK at 500 nM related to control ULK1.
Assay [7] concerns the target 5'-AMP-activated protein kinase catalytic subunit alpha-1 (Homo sapiens) (UniProt Q13131). The experiment in a line: Inhibition of human recombinant AMPKa1 at 15 nM in presence of ATP by radiometric assay relative to control. A digest of the protocol:
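Panel of 327 recombinant human kinases, each assayed in vitro by radiometric activity assay in duplicate at a single inhibitor concentration per compound, chosen with reference to its ULK1 inhibition. Activity remaining was expressed as percent of vehicle control, and percent inhibition was calculated as 100 minus percent activity remaining.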

The target in assay [8] is T3, Ephrin type-A receptor 3 (Homo sapiens) (UniProt P29320).
T3 sequence (whole entry): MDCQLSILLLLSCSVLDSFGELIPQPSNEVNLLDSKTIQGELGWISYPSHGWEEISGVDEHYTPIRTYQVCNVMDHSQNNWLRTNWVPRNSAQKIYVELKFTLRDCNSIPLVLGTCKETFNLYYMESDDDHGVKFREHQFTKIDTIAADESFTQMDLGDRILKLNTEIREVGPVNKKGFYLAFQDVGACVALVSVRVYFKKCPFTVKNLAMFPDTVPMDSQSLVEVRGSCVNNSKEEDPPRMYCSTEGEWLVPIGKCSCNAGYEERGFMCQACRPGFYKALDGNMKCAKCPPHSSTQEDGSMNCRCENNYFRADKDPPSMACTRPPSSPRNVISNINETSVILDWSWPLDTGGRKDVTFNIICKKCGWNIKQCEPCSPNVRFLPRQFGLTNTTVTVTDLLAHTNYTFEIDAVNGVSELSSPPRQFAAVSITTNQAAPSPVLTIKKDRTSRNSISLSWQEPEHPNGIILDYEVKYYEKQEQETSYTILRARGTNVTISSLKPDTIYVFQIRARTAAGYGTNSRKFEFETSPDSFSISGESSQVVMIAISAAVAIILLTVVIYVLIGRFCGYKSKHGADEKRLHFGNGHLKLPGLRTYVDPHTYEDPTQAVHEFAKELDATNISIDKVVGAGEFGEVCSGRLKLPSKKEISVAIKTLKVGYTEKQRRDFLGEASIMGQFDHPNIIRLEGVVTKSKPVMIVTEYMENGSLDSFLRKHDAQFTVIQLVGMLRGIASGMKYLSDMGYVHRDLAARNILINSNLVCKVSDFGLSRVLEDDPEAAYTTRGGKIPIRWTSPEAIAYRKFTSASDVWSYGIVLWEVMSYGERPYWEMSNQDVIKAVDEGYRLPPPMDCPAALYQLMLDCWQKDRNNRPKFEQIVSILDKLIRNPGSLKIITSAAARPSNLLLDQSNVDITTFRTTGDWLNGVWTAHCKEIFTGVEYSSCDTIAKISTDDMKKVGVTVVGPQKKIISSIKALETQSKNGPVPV
The experiment in a line: Inhibition of human recombinant EphA3 at 15 nM in presence of ATP by radiometric assay relative to control.

The target of assay [9] is Tyrosine-protein kinase BTK (Homo sapiens) (UniProt Q06187). Description: Inhibition of human recombinant BTK at 15 nM related to control ULK1.
The target of assay [10] is Ephrin type-A receptor 7 (Homo sapiens) (UniProt Q15375). The experiment in a line: Inhibition of human recombinant EphA7 at 15 nM related to control ULK1.

Sequence of Myosin light chain kinase, smooth muscle (Homo sapiens) (Q15746 whole entry): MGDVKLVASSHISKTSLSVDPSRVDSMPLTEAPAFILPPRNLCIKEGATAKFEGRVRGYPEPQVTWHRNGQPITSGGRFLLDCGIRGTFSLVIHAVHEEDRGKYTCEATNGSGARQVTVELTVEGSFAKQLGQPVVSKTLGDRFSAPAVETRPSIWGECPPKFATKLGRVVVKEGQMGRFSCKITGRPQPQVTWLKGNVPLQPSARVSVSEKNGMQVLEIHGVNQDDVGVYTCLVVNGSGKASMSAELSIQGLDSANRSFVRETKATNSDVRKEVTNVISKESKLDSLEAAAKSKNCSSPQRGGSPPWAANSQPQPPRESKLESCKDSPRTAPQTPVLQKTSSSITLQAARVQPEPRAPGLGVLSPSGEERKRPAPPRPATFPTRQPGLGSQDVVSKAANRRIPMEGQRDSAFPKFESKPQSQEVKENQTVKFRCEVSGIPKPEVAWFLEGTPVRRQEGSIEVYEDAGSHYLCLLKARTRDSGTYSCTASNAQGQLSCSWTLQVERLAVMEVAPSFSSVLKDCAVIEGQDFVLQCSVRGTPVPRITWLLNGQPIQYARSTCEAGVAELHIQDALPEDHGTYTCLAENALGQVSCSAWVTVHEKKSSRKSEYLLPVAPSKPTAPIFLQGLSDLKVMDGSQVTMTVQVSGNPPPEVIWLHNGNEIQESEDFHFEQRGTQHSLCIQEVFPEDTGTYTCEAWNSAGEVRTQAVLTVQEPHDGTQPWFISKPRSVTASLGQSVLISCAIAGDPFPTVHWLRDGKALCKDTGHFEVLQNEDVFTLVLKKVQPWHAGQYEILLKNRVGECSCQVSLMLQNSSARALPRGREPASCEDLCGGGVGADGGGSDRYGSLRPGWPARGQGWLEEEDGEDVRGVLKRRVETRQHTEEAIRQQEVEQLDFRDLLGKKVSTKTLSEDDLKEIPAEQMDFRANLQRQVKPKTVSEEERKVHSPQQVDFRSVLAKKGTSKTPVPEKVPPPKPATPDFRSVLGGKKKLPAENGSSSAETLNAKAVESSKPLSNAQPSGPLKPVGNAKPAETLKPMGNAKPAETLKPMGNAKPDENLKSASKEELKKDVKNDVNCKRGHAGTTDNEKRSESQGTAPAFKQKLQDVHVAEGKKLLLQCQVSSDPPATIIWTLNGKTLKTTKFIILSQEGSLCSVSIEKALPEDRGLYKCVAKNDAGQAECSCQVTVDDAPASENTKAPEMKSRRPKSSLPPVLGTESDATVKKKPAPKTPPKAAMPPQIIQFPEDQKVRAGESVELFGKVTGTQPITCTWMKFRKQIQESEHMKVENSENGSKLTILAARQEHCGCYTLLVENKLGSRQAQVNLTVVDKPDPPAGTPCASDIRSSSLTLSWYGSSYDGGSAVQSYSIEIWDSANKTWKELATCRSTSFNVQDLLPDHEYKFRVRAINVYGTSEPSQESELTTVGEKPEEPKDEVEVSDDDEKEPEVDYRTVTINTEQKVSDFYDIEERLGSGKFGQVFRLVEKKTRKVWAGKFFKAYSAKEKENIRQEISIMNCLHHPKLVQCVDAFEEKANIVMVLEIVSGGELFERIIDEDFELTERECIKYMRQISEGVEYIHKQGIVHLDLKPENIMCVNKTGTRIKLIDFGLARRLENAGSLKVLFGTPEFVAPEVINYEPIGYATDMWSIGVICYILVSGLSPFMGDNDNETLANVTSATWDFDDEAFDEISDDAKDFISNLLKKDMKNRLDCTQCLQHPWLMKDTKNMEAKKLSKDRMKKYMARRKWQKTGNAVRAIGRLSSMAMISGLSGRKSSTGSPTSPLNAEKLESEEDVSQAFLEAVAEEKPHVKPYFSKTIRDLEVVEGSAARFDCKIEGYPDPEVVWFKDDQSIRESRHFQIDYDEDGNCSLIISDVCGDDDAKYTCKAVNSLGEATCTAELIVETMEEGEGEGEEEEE
Sequence of Tyrosine-protein kinase BTK (Homo sapiens) (Q06187 whole entry): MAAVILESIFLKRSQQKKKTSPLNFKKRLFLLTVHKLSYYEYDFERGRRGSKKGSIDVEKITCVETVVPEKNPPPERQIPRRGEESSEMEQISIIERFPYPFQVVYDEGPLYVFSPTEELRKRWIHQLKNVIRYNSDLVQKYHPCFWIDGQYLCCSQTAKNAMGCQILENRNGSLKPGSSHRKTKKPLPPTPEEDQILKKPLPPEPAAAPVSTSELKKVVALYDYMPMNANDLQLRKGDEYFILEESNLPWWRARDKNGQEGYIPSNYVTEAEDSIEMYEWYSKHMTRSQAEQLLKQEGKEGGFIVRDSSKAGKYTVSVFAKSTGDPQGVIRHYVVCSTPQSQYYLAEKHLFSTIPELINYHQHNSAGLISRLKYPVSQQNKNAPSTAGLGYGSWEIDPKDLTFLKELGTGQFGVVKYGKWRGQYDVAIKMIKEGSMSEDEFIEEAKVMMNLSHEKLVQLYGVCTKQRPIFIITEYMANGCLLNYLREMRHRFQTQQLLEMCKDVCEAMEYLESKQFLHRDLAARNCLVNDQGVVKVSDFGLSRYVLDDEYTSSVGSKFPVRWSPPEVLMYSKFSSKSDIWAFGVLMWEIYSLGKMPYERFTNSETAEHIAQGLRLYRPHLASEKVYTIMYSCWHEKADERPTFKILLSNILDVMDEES
Sequence of 5'-AMP-activated protein kinase catalytic subunit alpha-1 (Homo sapiens) (Q13131 whole entry, looked up): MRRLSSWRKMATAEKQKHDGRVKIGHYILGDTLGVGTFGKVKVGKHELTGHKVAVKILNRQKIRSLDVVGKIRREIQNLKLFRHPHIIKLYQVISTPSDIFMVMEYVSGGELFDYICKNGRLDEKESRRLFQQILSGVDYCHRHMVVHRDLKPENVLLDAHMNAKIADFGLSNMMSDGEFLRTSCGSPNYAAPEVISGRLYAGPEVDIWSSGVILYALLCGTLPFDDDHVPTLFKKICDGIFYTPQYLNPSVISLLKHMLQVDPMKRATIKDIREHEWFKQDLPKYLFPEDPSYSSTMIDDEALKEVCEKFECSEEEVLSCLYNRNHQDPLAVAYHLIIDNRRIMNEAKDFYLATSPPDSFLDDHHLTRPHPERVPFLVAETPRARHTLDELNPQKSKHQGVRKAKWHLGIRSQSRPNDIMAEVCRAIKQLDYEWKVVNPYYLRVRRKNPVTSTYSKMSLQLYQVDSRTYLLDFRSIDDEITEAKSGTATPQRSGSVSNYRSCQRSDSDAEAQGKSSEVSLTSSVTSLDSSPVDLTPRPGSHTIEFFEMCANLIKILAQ
Sequence of Death-associated protein kinase 1 (Homo sapiens) (P53355 whole entry, looked up): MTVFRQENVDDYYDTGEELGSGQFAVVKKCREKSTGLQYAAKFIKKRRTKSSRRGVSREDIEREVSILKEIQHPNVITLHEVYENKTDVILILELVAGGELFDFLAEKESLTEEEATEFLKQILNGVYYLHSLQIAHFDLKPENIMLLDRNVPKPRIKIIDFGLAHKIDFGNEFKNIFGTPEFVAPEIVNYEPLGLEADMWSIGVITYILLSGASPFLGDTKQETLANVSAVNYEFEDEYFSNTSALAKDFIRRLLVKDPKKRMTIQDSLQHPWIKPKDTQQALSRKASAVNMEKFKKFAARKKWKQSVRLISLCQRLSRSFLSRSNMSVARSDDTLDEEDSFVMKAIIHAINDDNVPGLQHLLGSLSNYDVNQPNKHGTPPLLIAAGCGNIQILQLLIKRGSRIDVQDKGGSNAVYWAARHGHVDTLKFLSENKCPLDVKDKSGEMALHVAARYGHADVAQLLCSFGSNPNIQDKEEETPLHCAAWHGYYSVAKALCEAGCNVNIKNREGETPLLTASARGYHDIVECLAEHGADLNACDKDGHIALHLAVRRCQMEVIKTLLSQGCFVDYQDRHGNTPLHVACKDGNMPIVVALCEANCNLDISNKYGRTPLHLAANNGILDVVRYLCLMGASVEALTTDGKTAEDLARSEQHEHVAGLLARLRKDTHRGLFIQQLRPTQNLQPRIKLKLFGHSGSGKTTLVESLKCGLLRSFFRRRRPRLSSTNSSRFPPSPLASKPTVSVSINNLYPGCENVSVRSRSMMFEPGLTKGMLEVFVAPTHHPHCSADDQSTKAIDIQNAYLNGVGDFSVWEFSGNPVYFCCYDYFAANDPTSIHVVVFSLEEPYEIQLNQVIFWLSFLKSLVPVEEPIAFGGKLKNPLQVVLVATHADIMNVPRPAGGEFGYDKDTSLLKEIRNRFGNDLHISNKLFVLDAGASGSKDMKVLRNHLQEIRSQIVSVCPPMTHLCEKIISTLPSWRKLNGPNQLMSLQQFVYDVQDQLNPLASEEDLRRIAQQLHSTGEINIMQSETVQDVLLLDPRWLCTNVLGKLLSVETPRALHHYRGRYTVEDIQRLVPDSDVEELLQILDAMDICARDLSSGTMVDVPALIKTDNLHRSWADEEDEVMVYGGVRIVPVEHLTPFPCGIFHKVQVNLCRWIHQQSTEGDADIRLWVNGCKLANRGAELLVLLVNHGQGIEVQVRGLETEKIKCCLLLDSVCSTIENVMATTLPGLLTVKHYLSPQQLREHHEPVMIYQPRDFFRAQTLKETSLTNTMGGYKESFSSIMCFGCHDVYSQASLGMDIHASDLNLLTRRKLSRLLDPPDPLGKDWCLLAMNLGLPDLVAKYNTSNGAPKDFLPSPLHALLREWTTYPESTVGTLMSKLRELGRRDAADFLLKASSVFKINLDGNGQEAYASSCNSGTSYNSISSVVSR

As for `O=C(N[C@@H](C1CC1)C(F)(F)F)c1cc(-c2cnn3cc(-c4ccc(F)cc4)cnc23)cs1`, the inhibition in [1] was determined as 0%. The figures for the fold change (FC) in assay [2] and in [3] were 0 and 0.03, respectively.

For `CNC(=O)c1ccccc1Oc1nc(Nc2cc(OC)c(OC)c(OC)c2)ncc1Br`, the inhibition in [4] came out at 12%; in assay [5] it was 39%. For the same molecule, in assay [6], the fold change (FC) was 0.07.

Take `CC(C)[C@H](NC(=O)c1cc(-c2cnn3cc(-c4ccc(OCCN5CCCCC5)cc4)cnc23)cs1)C(F)(F)F`: the inhibition was 58% in assay [7] and 3% in [8]. The fold change (FC) in assay [9] and in assay [10] was 0 throughout.

One may read the inhibition as the percentage by which the read-out fell short of the control.
